This is an account of results in ChEMBL document CHEMBL1821622, “Thiazole- and imidazole-containing peptidomimetic inhibitors of protein farnesyltransferase” (Bioorg Med Chem Lett, 2011).

The IC50 is the concentration needed to halve the response being measured.

The nature of experiment [1]: (§1) Inhibition of cell proliferation in RASMC cells after 72 hrs by Coulter Counter method. In kind it is functional, cell-based, Rattus norvegicus. An outline of the steps: (§2)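 Rat aortic SMCs were seeded at 2 × 10^5 cells per 35 mm dish in DMEM with 10% FCS. Cells were counted after trypsinization. DMSO was at most 0.5% final. IC50 came from linear regression of log concentration vs logit.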

The nature of experiment [2]: (§3) Inhibition of rat recombinant FTase using Dansyl-Gly-Cys-Val-Leu-Ser-OH peptide and farnesyl-pyrophosphate substrates measured every 15 seconds for 5 mins by fluorescent assay.
The subject of experiment [3] is RASMC. The experiment can be described thus: Inhibition of rat Ftase in RASMC cells assessed as reduction in Ras prenylation at 2 uM after 72 hrs by Western blot analysis. In kind it is cell-based. In outline:
(§4)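 Rat SMCs were seeded at 4 × 10^5 per 60 mm dish and taken through the same serum arrest and restimulation as the proliferation assay, with 72 h exposure. Cells were lysed for 30 min on ice in Tris pH 7.5/NaCl/NP-40 buffer with inhibitors and cleared at 15,000g. Protein was measured by BCA. Lysates were run on reducing SDS-PAGE and immunoblotted with anti-Ras (RAS10) using ECL. The slower band is unprenylated Ras; the faster band is prenylated Ras.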
For orientation: Immunoblotting shows a protein as a band on a membrane.

The subject of experiment [4] is RASMC. The experiment can be described thus: Inhibition of rat Ftase in RASMC cells assessed as reduction of Ras prenylation at 50 to 100 uM after 72 hrs by Western blot analysis relative to control. Type of experiment: cell-based. An outline of the steps:
as §4

Another experiment is filed under the species Rattus norvegicus. The description is as §3.
The subject of experiment [5] is RASMC. The experiment is described as §1. The following applies: Rattus norvegicus. In kind it is functional, cell-based. An outline of the steps: as §2
Where [6] appears, read: Rattus norvegicus, RASMC, 72 h, read-out: IC50.

The structures appear in SMILES notation. Calls of active or inactive are those of the source. The rule behind the calls is not given here.

Take `CSCC[C@H](NC(=O)c1ccc(NC(=O)Cc2csc(S)n2)cc1-c1ccccc1C)C(=O)OC(C)C`: the half-maximal inhibitory concentration (IC50) in experiment [1] (setting [6]) was 21000 nM.

Turning to `CSCC[C@H](NC(=O)c1ccc(NC(=O)CCc2csc(S)n2)cc1-c1ccccc1C)C(=O)OC(C)C`, the concentration for half-maximal inhibition (IC50) in experiment [1] (setting [6]) amounted to 25000 nM.

For the compound `CSCC[C@H](NC(=O)c1ccc(NC(=O)CCc2csc(S)n2)cc1-c1ccccc1C)C(=O)O`, the half-maximal inhibitory concentration (IC50) in experiment [2] (read-out: IC50) came out at 526 nM.

As for `CSCC[C@H](NC(=O)c1ccc(NC(=O)Cc2c[nH]c(S)n2)cc1-c1ccccc1C)C(=O)OC(C)C`, the IC50 in experiment [1] (setting [6]) is 226000 nM.

Take `CCC(C)(C)C(=O)O[C@H]1C[C@@H](C)C=C2C=C[C@H](C)[C@H](CC[C@@H]3C[C@@H](O)CC(=O)O3)[C@H]21`: the inhibition result in the experiment with RASMC [3] was “Active”.

With `CSCC[C@H](NC(=O)c1ccc(NC(=O)CCc2csc(SC)n2)cc1-c1ccccc1C)C(=O)O`, the IC50 in experiment [2] (read-out: IC50) was 415 nM.

Take `CSCC[C@H](NC(=O)c1ccc(NC(=O)Cc2csc(S)n2)cc1-c1ccccc1C)C(=O)O`: in experiment [2] (read-out: IC50), the concentration for half-maximal inhibition (IC50) was determined as 538 nM.

With `CSCC[C@H](NC(=O)c1ccc(NC[C@@H](N)CS)cc1-c1ccccc1)C(=O)O`, the half-maximal inhibitory concentration (IC50) in experiment [2] (read-out: IC50) was determined as 9 nM.

With `CSCC[C@H](NC(=O)c1ccc(NC(=O)Cc2csc(N)n2)cc1-c1ccccc1C)C(=O)OC(C)C`, in experiment [1] (setting [6]), the concentration for half-maximal inhibition (IC50) came to 107000 nM.

Consider `CSCC[C@H](NC(=O)c1ccc(NC(=O)Cc2c[nH]c(S)n2)cc1-c1ccccc1C)C(=O)O`, for which the 50% inhibitory concentration (IC50) in experiment [2] (read-out: IC50) came out at 122 nM.

Turning to `CSCC[C@H](NC(=O)c1ccc(NC(=O)CCc2csc(SC)n2)cc1-c1ccccc1C)C(=O)OC(C)C`, the half-maximal inhibitory concentration (IC50) entry in experiment [1] (rasmc) is “Not Active”.

For `CSCC[C@H](NC(=O)c1ccc(NC(=O)Cc2csc(SC)n2)cc1-c1ccccc1C)C(=O)OC(C)C`, the half-inhibitory concentration (IC50) entry in experiment [1] (rasmc) was “Not Active”.

With `CSCC[C@H](NC(=O)c1ccc(NC(=O)Cc2csc(SC)n2)cc1-c1ccccc1C)C(=O)O`, the half-maximal inhibitory concentration (IC50) result in experiment [2] is given as “Not Active”.

In the case of `CSCC[C@H](NC(=O)c1ccc(NC(=O)Cc2csc(N)n2)cc1-c1ccccc1C)C(=O)O`, the inhibition result in the experiment with RASMC [4], in the experiment filed under Rattus norvegicus and with RASMC [5] was “Dose-dependent effect” throughout. Also, the IC50 in experiment [2] (read-out: IC50) was determined as 49 nM.

Turning to `CSCC[C@H](NC(=O)c1ccc(NC(=O)CCc2csc(N)n2)cc1-c1ccccc1C)C(=O)O`, in experiment [2] (read-out: IC50), the IC50 came to 390 nM.

Regarding `CSCC[C@H](NC(=O)c1ccc(NC(=O)CCc2csc(N)n2)cc1-c1ccccc1C)C(=O)OC(C)C`, the IC50 entry in experiment [1] (rasmc) was “Not Active”.

In the case of `CSCC[C@H](NC(=O)c1ccc(NC(=O)CCc2c[nH]c(S)n2)cc1-c1ccccc1C)C(=O)O`, the half-maximal inhibitory concentration (IC50) result in experiment [2] was “Not Active”.

`CSCC[C@H](NC(=O)c1ccc(NC(=O)CCc2c[nH]c(S)n2)cc1-c1ccccc1C)C(=O)OC(C)C`: the IC50 in experiment [1] (setting [6]) came to 34000 nM.
